The record followed here is ChEMBL document CHEMBL1138361, “4-acyl-1-(4-aminoalkoxyphenyl)-2-ketopiperazines as a novel class of non-brain-penetrant histamine H3 receptor antagonists” (J Med Chem, 2007).

The nature of series [1]: Partition coefficient, log D at pH 7.4. In kind it is physicochemical. The note with it: octanol/water. In a few lines:
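Compound in phosphate buffer was shaken with buffer-saturated octanol (3 × 50 inversions). Phases were separated by centrifugation at 300g for 15 min. Both phases were quantified by HPLC, and log D was calculated from peak areas normalized to injection volume.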

Series [2] is described as follows: Ratio of drug level in brain to blood in CD Sprague-Dawley rat at 1 mg/kg, iv after 5 mins. In kind it is ADME, organism-based. Also on record: dose 1 mg/kg, route intravenous. The note with it: brain and blood. Summed up: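 Male CD Sprague-Dawley rats were dosed iv in DMSO-PEG 200-water (5:45:50). Blood and brain were collected 5 min postdose under terminal isoflurane anesthesia. Blood was protein-precipitated; brain was homogenized and extracted. Parent drug was quantified by LCMS/MS.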

Series [3] in a line: Volume of distribution in CD Sprague-Dawley rat at 1.0 mg/kg, iv. In kind it is ADME, organism-based. Also on record: dose 1 mg/kg, route intravenous. Conditions: in vivo. Summed up:
(§1)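 Single iv and oral doses given to male CD Sprague-Dawley rats (1 mg/kg iv, 3 mg/kg po) and male Beagle dogs (1 mg/kg iv, 2 mg/kg po). Vehicle was a DMSO-PEG 200-water (5:45:50) solution. Serial and terminal blood samples were taken at time points up to 7, 12 or 24 h postdose.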

Series [4] is described as follows: Cmax in CD Sprague-Dawley rat at 1.0 mg/kg, iv. In kind it is ADME, organism-based. Details: dose 1 mg/kg, route intravenous. The note with it: in vivo. Summed up: as §1
Series [5] in a line: Cmax in CD Sprague-Dawley rat at 3.0 mg/kg, po. In kind it is ADME, organism-based. Also on record: dose 3 mg/kg, route oral. Conditions: in vivo. In a few lines:
as §1

Series [6] in a line: AUC in CD Sprague-Dawley rat at 1.0 mg/kg, iv. Also on record: dose 1 mg/kg, route intravenous. In kind it is ADME, organism-based. The note with it: plasma. Summed up:
as §1

A short description of series [7]: Clearance in CD Sprague-Dawley rat at 1.0 mg/kg, iv. In kind it is ADME, organism-based. Details: dose 1 mg/kg, route intravenous. The note with it: in vivo. Summed up: as §1
Series [8] in a line: Tmax in CD Sprague-Dawley rat at 3.0 mg/kg, po. In kind it is ADME, organism-based. Details: dose 3 mg/kg, route oral. Conditions: in vivo. Summed up:
as §1

A short description of series [9]: AUC in CD Sprague-Dawley rat at 3.0 mg/kg, po. In kind it is ADME, organism-based. Also on record: dose 3 mg/kg, route oral. Conditions: plasma. In a few lines: as §1
The nature of series [10]: Tmax in CD Sprague-Dawley rat at 1.0 mg/kg, iv. In kind it is ADME, organism-based. Also on record: dose 1 mg/kg, route intravenous. The note with it: in vivo. Summed up:
as §1

A short description of series [11]: Half life in CD Sprague-Dawley rat at 1.0 mg/kg, iv. Conditions: in vivo. Also on record: dose 1 mg/kg, route intravenous. In kind it is ADME, organism-based. Summed up: as §1
A short description of series [12]: Oral bioavailability in CD Sprague-Dawley rat at 3.0 mg/kg, po. In kind it is ADME, organism-based. Conditions: in vivo. In a few lines:
as §1

Series [13] in a line: Clearance in Beagle dog at 1.0 mg/kg, iv. In kind it is ADME, organism-based, Canis lupus familiaris. Also on record: dose 1 mg/kg, route intravenous. Conditions: in vivo. Summed up: as §1
The nature of series [14]: Volume of distribution in Beagle dog at 1.0 mg/kg, iv. In kind it is ADME, organism-based, Canis lupus familiaris. Also on record: dose 1 mg/kg, route intravenous. Conditions: in vivo. In a few lines:
as §1

Series [15] is described as follows: Half life in Beagle dog at 1.0 mg/kg, iv. In kind it is ADME, organism-based, Canis lupus familiaris. Details: dose 1 mg/kg, route intravenous. Conditions: in vivo. In a few lines: as §1

Consider `O=C(c1ccc(F)cc1F)N1CCN(c2ccc(OCCCN3CCCC3)cc2)C(=O)C1`, for which the logD in series [1] was -0.45.
`CC(C)N1CCC(Oc2ccc(N3CCN(C(=O)c4ccc(F)cc4F)CC3=O)cc2)CC1` gave a logD in series [1] of -0.05.
On the same count and under the same terms, the value for `O=C(c1ccc(C(=O)N2CCN(c3ccc(OCCCN4CCCCC4)cc3)C(=O)C2)cc1)N1CCC1` was -0.95; that for `O=C(c1ccncc1)N1CCN(c2ccc(OCCCN3CCCCC3)cc2)C(=O)C1` was -1.6.
In turn, `C[C@H]1CCCN1CCCOc1ccc(N2CCN(C(=O)c3ccc(F)cc3F)CC2=O)cc1` showed a logD in series [1] of -0.13.
As to `CS(=O)(=O)c1cccc(C(=O)N2CCN(c3ccc(OC4CCN(C5CCCC5)CC4)cc3)C(=O)C2)c1`, in series [1], the logD is -0.41.
Same read-out and setting: the value for `CS(=O)(=O)c1ccc(C(=O)N2CCN(c3ccc(OC4CCN(C5CCCC5)CC4)cc3)C(=O)C2)cc1` was -0.46.
`O=C(c1ccc(C(=O)N2CCN(c3ccc(OC4CCN(C5CCC5)CC4)cc3)C(=O)C2)cc1)N1CCC1.O=CO` returned a logD in [1] of -0.29. Besides, in series [2], the Kp at 5 min amounted to 0.1.
With `O=C(c1ccccc1)N1CCN(c2ccc(OC3CCN(C4CCC4)CC3)cc2)C(=O)C1`, the logD in series [1] is 0.73.
As for `Cl.O=C(c1ccc(Cl)cc1)N1CCN(c2ccc(OC3CCN(C4CCC4)CC3)cc2)C(=O)C1`, the logD in [1] came to 1.51. For the same compound, the Kp at 5 min in series [2] is 0.4.
Turning to `O=C(c1ccc(F)cc1)N1CCN(c2ccc(OCCCN3CCCC3)cc2)C(=O)C1.O=CO`, the Vd in series [3] stood at 2 L/kg. Besides, the results for the Cmax in [4] and in series [5] were 342 ng/mL and 40 ng/mL, respectively. Besides, the logD in series [1] was found to be 0.14. The AUC was 536 ng·h/mL in series [6] and 355 ng·h/mL in series [9]. The compound also displayed a clearance in series [7] of 31 mL/min/kg. The Tmax came to 7 h in series [8] and 4.8 min in series [10]. This compound had a half-life in series [11] of 1.3 h.
As for `N#Cc1ccc(C(=O)N2CCN(c3ccc(OCCCN4CCCCC4)cc3)C(=O)C2)cc1`, the logD in series [1] was -0.38.
On the same count and under the same terms, the value for `C[C@@H]1CCCN1CCCOc1ccc(N2CCN(C(=O)c3ccc(F)cc3)CC2=O)cc1` was -0.13; that for `O=C(c1cc(F)cc(F)c1)N1CCN(c2ccc(OCCCN3CCCCC3)cc2)C(=O)C1` was 0.2; that for `N#Cc1ccc(C(=O)N2CCN(c3ccc(OCCCN4CCCCCC4)cc3)C(=O)C2)cc1` was -0.39.
The compound `O=C(c1cc(F)cc(F)c1)N1CCN(c2ccc(OC3CCN(C4CCC4)CC3)cc2)C(=O)C1` yielded a logD in series [1] of 0.99.
Same read-out and setting: then `O=C(c1cc(F)cc(F)c1)N1CCN(c2ccc(OCCCN3CCCC3)cc2)C(=O)C1`, with -0.38; and `Cc1ccc(C(=O)N2CCN(c3ccc(OCCCN4CCCCC4)cc3)C(=O)C2)cc1`, with 0.48.
As for `O=C(c1cc(F)cc(F)c1)N1CCN(c2ccc(OC3CCN(C4CCCC4)CC3)cc2)C(=O)C1`, the logD in series [1] was 1.03.
On the same count and under the same terms, then `C[C@H]1CCCN1CCCOc1ccc(N2CCN(C(=O)c3ccc(F)cc3)CC2=O)cc1`, with -0.18; and `C[C@@H]1CCCN1CCCOc1ccc(N2CCN(C(=O)c3cc(F)cc(F)c3)CC2=O)cc1`, with -0.02.
As for `CS(=O)(=O)c1ccc(C(=O)N2CCN(c3ccc(OC4CCN(C5CCC5)CC4)cc3)C(=O)C2)cc1.O=CO`, in series [1], the logD was -0.38. This compound also returned a Cmax in series [5] of 10 ng/mL. In addition, the Tmax in series [8] was determined as 4 h. This compound also returned an AUC in series [9] of 67 ng·h/mL.
The compound `O=C(c1ccc(Cl)cc1)N1CCN(c2ccc(OC3CCN(C4CCCC4)CC3)cc2)C(=O)C1` returned a logD in series [1] of 1.52.
Regarding `C[C@H]1CCCN1CCCOc1ccc(N2CCN(C(=O)c3ccc(C#N)cc3)CC2=O)cc1`, in series [1], the logD is -0.6.
In the case of `Cc1ccc(C(=O)N2CCN(c3ccc(OC4CCN(C5CCC5)CC4)cc3)C(=O)C2)cc1`, the logD in series [1] was 1.3.
Same read-out and setting: the value for `CC(C)N1CCC(Oc2ccc(N3CCN(C(=O)c4ccc(C#N)cc4)CC3=O)cc2)CC1` was -0.64; that for `C[C@H]1CCCN1CCCOc1ccc(N2CCN(C(=O)c3cc(F)cc(F)c3)CC2=O)cc1` was 0.09.
Consider `C[C@@H]1CCCN1CCCOc1ccc(N2CCN(C(=O)c3ccc(C#N)cc3)CC2=O)cc1.O=CO`, for which the Vd in [3] worked out at 2.1 L/kg. The Cmax in series [4] amounted to 729 ng/mL; in [5] it was 52 ng/mL. This compound gave a logD in series [1] of -0.59. In addition, the exposure (AUC) in series [6] worked out at 1190 ng·h/mL; in series [9] it was 441 ng·h/mL. The compound further returned a bioavailability in series [12] of 7%. In series [7], this compound displayed a clearance of 13 mL/min/kg. In addition, the time of peak concentration (Tmax) in series [8] worked out at 7 h; in series [10], 4.8 min. The compound also had a half-life in series [11] of 1.8 h.
With `O=C(c1cc(F)cc(F)c1)N1CCN(c2ccc(OCCCN3CCCCCC3)cc2)C(=O)C1`, in series [1], the logD was found to be 0.24.
As to `CC(C)(C)C(=O)N1CCN(c2ccc(OCCCN3CCCCC3)cc2)C(=O)C1.Cl`, in series [1], the logD is -0.02. Besides, the Kp at 5 min in series [2] came out at 0.1.
`O=C(c1ccccc1)N1CCN(c2ccc(OCCCN3CCCCC3)cc2)C(=O)C1` came in with a logD in series [1] of -0.09.
Turning to `O=C(c1ccc(F)cc1)N1CCN(c2ccc(OCCCN3CCCCC3)cc2)C(=O)C1`, the clearance in [13] was 9 mL/min/kg. In addition, the pH-dependent lipophilicity (Log D) in series [1] stood at 0.11. The Vd in [14] amounted to 2.9 L/kg. In series [15], this compound gave a half-life of 4.3 h.
For the compound `CC(C)N1CCC(Oc2ccc(N3CCN(C(=O)c4cc(F)cc(F)c4)CC3=O)cc2)CC1`, the log distribution coefficient (logD) in series [1] stood at 0.06.
`O=C(c1ccc(F)cc1F)N1CCN(c2ccc(OC3CCN(C4CCCC4)CC3)cc2)C(=O)C1`: in [1], the logD came out at 0.96.
Same read-out and setting: then `N#Cc1ccc(C(=O)N2CCN(c3ccc(OCCCN4CCCC4)cc3)C(=O)C2)cc1`, with -1.07; and `O=C(c1ccc(F)cc1)N1CCN(c2ccc(OC3CCN(C4CCCC4)CC3)cc2)C(=O)C1`, with 0.88; and `O=C(c1ccc(F)cc1F)N1CCN(c2ccc(OCCCN3CCCCC3)cc2)C(=O)C1`, with 0.1.
Consider `O=C(c1ccc(F)cc1F)N1CCN(c2ccc(OCCCN3CCCCCC3)cc2)C(=O)C1`, for which the logD in series [1] came to 0.15.
In turn, `O=C(c1cnn2cccnc12)N1CCN(c2ccc(OCCCN3CCCCC3)cc2)C(=O)C1` registered a logD in series [1] of -1.1.
On the same count and under the same terms, the value for `CS(=O)(=O)c1cccc(C(=O)N2CCN(c3ccc(OCCCN4CCCCC4)cc3)C(=O)C2)c1` was -1.22; that for `N#Cc1ccc(C(=O)N2CCN(c3ccc(OC4CCN(C5CCCC5)CC4)cc3)C(=O)C2)cc1` was 0.37; that for `O=C(c1ccc(F)cc1F)N1CCN(c2ccc(OC3CCN(C4CCC4)CC3)cc2)C(=O)C1` was 0.95.
Same read-out and setting: the value for `CS(=O)(=O)c1ccc(C(=O)N2CCN(c3ccc(OCCCN4CCCCC4)cc3)C(=O)C2)cc1` was -1.19; that for `O=C(c1ccc(F)cc1)N1CCN(c2ccc(OCCCN3CCCCCC3)cc2)C(=O)C1` was -0.47.

For orientation: logD means the decadic logarithm of the distribution of all forms, ionised or not, between an organic phase and buffer at a given pH. As usually defined, the Kp is tissue or fluid exposure divided by exposure in the circulation. Usually Vd stands for the apparent volume that relates the amount in the body to the concentration in plasma or blood. Higher therefore signals extensive tissue distribution. For orientation: Cmax means the maximum level reached in the sampled fluid or tissue. For orientation: AUC means concentration integrated over time. Read a high AUC as more exposure. In general, clearance refers to a measure of how efficiently the substance is removed, as volume per time. Read a high clearance as efficient removal. What is called Tmax is the time at which the peak concentration occurs. As a reminder, the half-life is how long it takes for the measured level to halve. Low values mean rapid decline, high ones slow decline. By bioavailability is commonly meant dose-corrected exposure relative to a reference, in per cent. Lower therefore signals little systemic uptake. One may read the Log D as the decadic logarithm of the distribution of all forms, ionised or not, between an organic phase and buffer at a given pH. A high value points to a more lipophilic compound.
